Reference: ChEMBL document CHEMBL4689842, “EUbOPEN Chemogenomics Library wave 1” (2021)
“And” between values parts separate entries of the source, which are not always exact repeats. Equal entries are not always repeated.

System: HEK-293T
Assay: Multiplex assay against HEK293T;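 as to Population Tubulin-Different-Phenotype (%): share of the cells with healthy nuclei that show this phenotype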
Type: toxicity, cell-based
Details: human, 1 µM, compound concentration 1 uM
Summary of the method: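 Cells were classed with CellPathfinder machine-learning gating, first as Hoechst high-intensity objects or normal cells, then (normal cells) as healthy, pyknosed or fragmented nuclei, and finally (pyknosed cells) as mitotic or apoptotic. Staining of live cells at seeding used Hoechst33342, BioTracker Green Microtubule Cytoskeleton Dye, MitoTracker Red and Annexin V Alexa Fluor 680, with imaging on a CQ1 microscope at 37°C and 5% CO2 after compound addition. Tubulin, mitochondrial-mass and membrane-permeability phenotypes are per cents of healthy-nucleus cells.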

## C[C@H]1Oc2cc(cnc2N)-c2c(nn(C)c2C#N)CN(C)C(=O)c2ccc(F)cc21 [LORLATINIB]
12 h, replicate 1
  Population Apoptotic (%): 21% and 18%
  Population Fragmented Nuclei (%): 16% and 9%
  Population Healthy Nuclei (%): 66% and 76%
  Population Hoechst High Intensity Objects (%): 11% and 7%
  Population Membrane Permeable-Phenotype (%): 7% and 4%
  Population Mitochondria Different-Phenotype (%): 3% and 5%
  Population Mitotic Cells (%): 78% and 81%
  Population Normal (%): 88% and 92%
  Population Pyknosed Nuclei (%): 17% and 14%
  Population Tubulin-Different-Phenotype (%): 2% and 3%
  Total Cell Count: 529 and 617
12 h, replicate 2
  Population Apoptotic (%): 5% and 14%
  Population Fragmented Nuclei (%): 6% and 7%
  Population Healthy Nuclei (%): 87%
  Population Hoechst High Intensity Objects (%): 2%
  Population Membrane Permeable-Phenotype (%): 3% and 1%
  Population Mitochondria Different-Phenotype (%): 7% and 6%
  Population Mitotic Cells (%): 94% and 85%
  Population Normal (%): 97%
  Population Pyknosed Nuclei (%): 6% and 5%
  Population Tubulin-Different-Phenotype (%): 9%
  Total Cell Count: 1515 and 1456
24 h, replicate 1
  Population Apoptotic (%): 18% and 15%
  Population Fragmented Nuclei (%): 12% and 7%
  Population Healthy Nuclei (%): 75% and 82%
  Population Hoechst High Intensity Objects (%): 3% and 4%
  Population Membrane Permeable-Phenotype (%): 10% and 9%
  Population Mitochondria Different-Phenotype (%): 2% and 5%
  Population Mitotic Cells (%): 81% and 84%
  Population Normal (%): 96% and 95%
  Population Pyknosed Nuclei (%): 12% and 9%
  Population Tubulin-Different-Phenotype (%): 5% and 4%
  Total Cell Count: 614 and 730
24 h, replicate 2
  Population Apoptotic (%): 3% and 7%
  Population Fragmented Nuclei (%): 14% and 18%
  Population Healthy Nuclei (%): 80% and 78%
  Population Membrane Permeable-Phenotype (%): 8% and 3%
  Population Mitochondria Different-Phenotype (%): 1%
  Population Mitotic Cells (%): 96% and 92%
  Population Pyknosed Nuclei (%): 4% and 3%
  Population Tubulin-Different-Phenotype (%): 9% and 3%
  Total Cell Count: 2424 and 2417
